Measured values: PubChem BioAssay AID602194 (The Scripps Research Institute Molecular Screening Center, 2012)
Hit rate of the full screen: of about 2,400 compounds, about 140 (5.8%) were called active. The list is a sample of the results. Values without a mark were called inactive.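 The calls were made as follows: active = mean activation across replicates exceeds the hit threshold derived in the earlier primary screen (cut at about 18% in these data); inactive = the rest.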

molecular target: Mu-type opioid receptor (Homo sapiens) + Delta-type opioid receptor (Homo sapiens) (UniProt P35372+P41143); experiment: agonists of MOR-DOR heterodimerization, counter-screen for MC4R biased agonist project, cell-based, luminescence (AID 602194); details: U2OS PathHunter beta-arrestin, beta-gal luminescence; at 9.2 µM; stronger effect = higher value; percent of deltorphin B response, DMSO zero;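 also: 100% = deltorphin B at 0.9 µM final and 0% = DMSO alone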
Sequence (P35372 whole entry, looked up): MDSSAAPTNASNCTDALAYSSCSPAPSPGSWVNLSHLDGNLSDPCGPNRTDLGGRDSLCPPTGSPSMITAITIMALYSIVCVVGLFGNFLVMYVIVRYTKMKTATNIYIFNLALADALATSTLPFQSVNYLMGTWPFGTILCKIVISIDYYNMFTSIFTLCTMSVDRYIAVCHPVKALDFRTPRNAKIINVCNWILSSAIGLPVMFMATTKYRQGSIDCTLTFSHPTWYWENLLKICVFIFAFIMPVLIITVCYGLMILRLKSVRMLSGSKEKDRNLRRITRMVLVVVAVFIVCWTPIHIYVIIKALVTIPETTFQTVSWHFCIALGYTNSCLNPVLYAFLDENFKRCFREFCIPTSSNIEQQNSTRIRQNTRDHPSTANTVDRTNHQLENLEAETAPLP
Sequence (P41143 whole entry, looked up): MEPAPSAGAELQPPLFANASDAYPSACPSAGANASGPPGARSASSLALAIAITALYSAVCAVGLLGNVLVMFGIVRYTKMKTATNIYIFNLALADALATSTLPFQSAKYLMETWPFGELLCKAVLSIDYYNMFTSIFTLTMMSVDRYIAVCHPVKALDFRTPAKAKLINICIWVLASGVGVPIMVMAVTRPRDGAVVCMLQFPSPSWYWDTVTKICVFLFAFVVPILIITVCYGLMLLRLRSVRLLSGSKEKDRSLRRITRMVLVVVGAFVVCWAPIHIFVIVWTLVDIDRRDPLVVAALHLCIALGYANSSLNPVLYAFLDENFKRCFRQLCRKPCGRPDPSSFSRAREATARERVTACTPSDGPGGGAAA
Outline: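 Material: U2OS Mu-Delta cells coexpressing OPRM1, OPRD1 and beta-arrestin. Schedule: 23 h growth, 3 h compound 37 °C, 1 h detection. Measured by: beta-gal complementation luminescence. Read-out: percent activation, mean of triplicates, scaled between DMSO and Deltorphin B. Control set: Deltorphin B high, DMSO low. Repeats: three replicates.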

Structure (SMILES) | activation
CC(=O)Nc1cc(-c2ccccc2N(C)C)cn2c(-c3ccc(F)c(Cl)c3)cnc12 | 4.79%
Oc1ccccc1N1CCN(c2ncnc3sc(-c4ccccc4)cc23)CC1 | 3.28%
N#CC(=C1SC=CS1)c1nc(-c2ccccc2)cs1 | 3.11%
COc1cccc2sc(N(CCCN(C)C)C(=O)C(c3ccccc3)c3ccccc3)nc12 | 9.67%
NC(N)=Nc1nc(-c2ccccc2)c2cc(Cl)ccc2n1 | 5.11%
Cc1c(-c2ccccc2)n[nH]c1C(=O)N=Nc1c(O)[nH]c2ccccc12 | 8.27%
COc1ccc(C(N)c2csc(NC(=O)Nc3cccc(C(F)(F)F)c3)n2)cc1 (stereo not given) | 13.5%
CCCCNc1c(-c2cccc(Sc3ccc(OC)cc3)c2)nc2ccccn12 | 6.07%
COc1ccc(CC(N)c2csc(NC(=O)NC(c3ccccc3)c3ccccc3)n2)cc1 (stereo not given) | 27.4% (active)
O=C(N/N=C/c1ccc(OC(=O)c2ccccc2Cl)cc1)c1ccc(O)cc1 | 6.45%
CN(C)C(=O)c1cccc(-c2cnc3c(NC=O)cc(-c4ccc(F)cc4)cn23)c1 | 1.45%
CCCOc1ccc(C(=O)C(CCC(CNCC)C(=O)c2ccc(OCCC)cc2)CNCC)cc1 (stereo not given) | 17.3%
O=C(COC(=O)c1cccc(Br)c1)Nc1cccc2c1C(=O)c1ccccc1C2=O | 6.2%
COCCN(CCOC)S(=O)(=O)c1ccc(C(=O)Nc2nc3c(s2)CCc2ccccc2-3)cc1 | 6.22%
O=C(CCCCCn1c(=S)[nH]c2cc3c(cc2c1=O)OCO3)N1CCN(c2ccc(F)cc2)CC1 | 3.68%
O=C(Nc1sc2c(c1-c1nc3ccccc3[nH]1)CCCC2)C1CC1 | 4.53%
O=C(CCCCCN1C(=O)c2cccc3cccc(c23)C1=O)NCc1ccco1 | 9.12%
Cc1ccc(-n2nc(C)c(/C=N/NC(=O)c3cccs3)c2Cl)cc1 | 7.37%
Cc1ccc(-c2csc(NC(=O)Cn3[nH]c(=O)c4ccccc4c3=O)n2)cc1 | 6.76%
CC(=O)c1sc(NC(=O)CCCOc2ccccc2C)nc1C | 7.21%
COc1ccc(Nc2ncnc3sc(-c4ccccc4)cc23)c(OC)c1 | 3.93%
CCOc1ccc(/C=C/C(=O)OCC(=O)c2ccccc2OC)cc1OC | 3.55%
O=C(c1cc(-c2cccc(O)c2)on1)N1CCc2ccccc2C1 | 11.4%

Structure (SMILES) | activation
Brc1ccc(-c2csc(N/N=C/c3cccnc3)n2)cc1 | 5.84%
O=C(OCc1cn(-c2ccc(Cl)c(Cl)c2)nn1)c1ccccc1Cl | 3.56%
CCN1CCN(CCNC(=O)c2ccc(/C=C3/Sc4ccccc4N(Cc4cccc(C)c4)C3=O)cc2)CC1 | 4.15%
COc1ccc2sc(-c3ccc(S(C)(=O)=O)cc3)c(C#Cc3cncn3C)c2c1 | 9.34%
Cc1csc(NC(=O)c2ccc(-c3ccc(Cl)cc3Cl)o2)n1 | 5.41%
Clc1ccccc1Nc1nc(NCc2cccs2)nc2ccsc12 | 5.36%
O=C(CCCn1c(SCC(=O)c2ccc(F)cc2)nc2ccccc2c1=O)NCc1ccco1 | 33.1% (active)
CN(C)CCNC(=O)c1cccc(-c2cnc3c(NC=O)cc(-c4cccc(C(F)(F)F)c4)cn23)c1 | 7.61%
Cc1ccccc1NC(=O)c1ccc(COc2ccc3c(C)cc(=O)oc3c2)cc1 | 12.7%
CN(C)CCCN(C(=O)c1ccc(S(=O)(=O)N2CCCCCC2)cc1)c1nc2ccc(Br)cc2s1 | 16.5%
CCCCCCCCCCOC(=O)Cn1c(COc2ccc(C)cc2)[n+](C)c2ccccc21 | 22.4% (active)
CCOC(=O)c1[nH]c2c(c1-c1ccccc1)C(=O)CC(c1ccc(Cl)cc1)C2 (stereo not given) | 6.76%
Cc1ccc([C@H]2C[C@H](O)[C@@H](n3cc(COC(=O)c4ccccc4)nn3)CN2C(=O)C2CCCCC2)cc1 | 5.71%
CCOC(=O)c1c(-c2ccccc2)oc2cc(Br)c(O)c(C=O)c12 | 3.34%
COc1ccc(Cc2nnc(NC(=O)c3ccc(OC)cc3OC)s2)cc1 | 4.47%
CC(=O)Nc1cc(-c2ccccc2F)cn2c(-c3cccc(C(F)(F)F)c3)cnc12 | 2.54%
CSc1ccc(/C=N\NC(=O)COc2ccc(Cl)cc2Br)cc1 | 5.52%
Cc1ccc(Sc2ccc(NC(=O)c3ccc(F)cc3)cc2C#N)cc1 | 4.2%
CCc1ccc(Nc2ncc3c(n2)CC(c2ccco2)CC3=O)cc1 (stereo not given) | 13.5%
COc1cc(/C=C2\Oc3ccc(C#Cc4ccc(O)cc4)cc3C2=O)cc(OC)c1 | 11.3%
Cc1nn2cc(-c3ccc(Cl)cc3)cnc2c1Br | 2.93%
O=C(Nc1nc(-c2ccc(-c3ccccc3)cc2)cs1)c1cnccn1 | 2.08%
S=C(NCCCc1cnc[nH]1)NCCCN(Cc1ccc(Cl)c(Cl)c1)c1ccc(Br)cn1 | 5.39%

Structure (SMILES) | activation
O=C(Cn1cnc2c(nnn2-c2ccccc2)c1=O)N1CCC(Cc2ccccc2)CC1 | 3.51%
O=C(NC(=S)Nc1cccc2c(O)cccc12)c1cccc(Br)c1 | 8.2%
COC(=O)c1nc2n(n1)C(c1ccc([N+](=O)[O-])cc1)C(C(=O)Nc1ccc(Cl)cc1)=C(C)N2 (stereo not given) | 3.4%
Clc1ccc(Nc2ncnc3c2nnn3Cc2ccccc2)cc1 | 5.74%
COC(=O)c1c(C)[nH]c(C(=O)/C=C/c2ccc(Cl)cc2)c1C | 4.27%
COc1ccc(C(=O)c2oc3ccc(Br)cc3c2NC(C)=O)cc1 | 1.7%
O=C(NCCc1c[nH]c2ccc(Cl)cc12)c1ccc([N+](=O)[O-])cc1 | 15.2%
Cc1cc(OCc2cc(C(=O)NCc3cc(C(C)C)no3)no2)cc(C)c1Cl | 3.52%
Cc1cccc(C)c1OC(=O)CSc1nnc(-c2ccccc2)o1 | 3.88%
CSc1ccc(S(=O)(=O)NCc2ccc(Cl)cc2)cc1 | 8.41%
CCN(CC)c1ccc(C(=O)N/N=C/c2ccc(N3CCOCC3)cc2)cc1 | 13.2%
Cc1cc(C)cc(C(=O)OCC(=O)NCCNC(=O)COC(=O)c2cc(C)cc(C)c2)c1 | 3.35%
Cc1ccc2nc(-c3ccncc3)cc(C(=O)Nc3ccc(OC(F)F)cc3)c2c1 | 8.13%
COc1ccccc1-c1cc(NC(C)=O)c2ncc(-c3ccc(F)cc3)n2c1 | 4.19%
O=C(CCCN1C(=O)/C(=C/c2cccs2)SC1=S)Nc1ccc(O)cc1 | 1.75%
Cc1ccsc1/C=N/Nc1ccc(Cl)nn1 | 5.93%
COc1ccc(S(=O)(=O)N2CCC(C(=O)OCC(=O)c3ccccc3)CC2)cc1[N+](=O)[O-] | 4.26%
O=C(NC(c1ccc(-c2ccccc2)cc1)c1cnccn1)C1CCN(CCOc2ccc(Cl)cc2Cl)CC1 (stereo not given) | 9.53%
CCn1c(SCC(=O)Nc2cccc(F)c2)nnc1-c1cc2cc(Br)ccc2o1 | 6.83%
COc1cccc(CNCCc2c[nH]c3ccccc23)c1OCc1ccccc1F | 39.6% (active)
O=C(CCCN1C(=O)/C(=C\c2ccco2)SC1=S)Nc1cccc2ccccc12 | 4.3%
O=C(NC1CCCCCC1)c1cccnc1Sc1ccc(Cl)cc1 | 3.4%
CCN1C[C@@H]2[C@@H]3C(=O)N(Cc4ccccc4)C(=O)[C@@H]3[C@](Cc3ccccc3)(C(=O)OC)N2C1=NC1CCCCC1 | 5.52%

Structure (SMILES) | activation
Cc1ccc(S(=O)(=O)NCCC(=O)Nc2ccc(C)c(Cl)c2)cc1C | 10.4%
CC(=O)Nc1ccc(NC(=O)c2sc3nc4c(c(-c5ccc(C)cc5)c3c2N)CCC4)cc1 | 14.3%
CSc1nc2sc3c(c2c(=O)[nH]1)CCc1ccccc1-3 | 7.74%
COc1ccc(OCC(=O)Nc2ccc(N3CCC(C)CC3)cc2)cc1 | 2.59%
COc1cccc(-c2cnc3c(NC(C)=O)cc(-c4cc(F)ccc4OC)cn23)c1 | 3.13%
COc1cccc(NC(=S)NC(=O)c2c(Cl)c(C)nn2C)c1 | 3.17%
CC(=O)c1cccc(-c2cnc3c(NC=O)cc(-c4ccc(N(C)C)cc4)cn23)c1 | 2.52%
CCc1ccc2c(c1)cc(CN(C(=S)Nc1ccccc1Cl)C1CC1)c1nnnn12 | 2.95%
Cc1ccc(Nc2nnc(SCC(=O)c3cc4ccccc4o3)s2)cc1C | 4.48%
COCCNc1nc(Nc2ccccc2Cl)c2sc(-c3ccccc3)cc2n1 | 5.13%
Cc1ccc(-n2nc3cc(Cl)c(NC(=O)c4ccco4)cc3n2)cc1 | 0.83%
Fc1ccccc1/C=N/Nc1cc(N2CCCCC2)ncn1 | 7.52%
COc1ccccc1NC(=O)Nc1nnc(Cc2ccc(F)cc2)s1 | 10.7%
O=C(OC12CC3CC(CC(C3)C1)C2)c1ccc(NCc2cc(O)ccc2O)cc1 | 7.74%
CC(C)Oc1c(Br)cc(Br)cc1/C=N/NC(N)=S | 9.18%
CCCCN1CC(C)(C)[C@H](CC(=O)Nc2ccc(Br)cc2)C1=O | 4.9%
COc1ccc(Cl)cc1-n1c(C)cc(C(=O)OCC(=O)N2CC(=O)Nc3ccccc32)c1C | 3.77%
COC(=O)c1sccc1NC(=O)CCC1CCCC1 | 6.23%
COc1ccc(Cn2c(C)c(C)c(C#N)c2NC(=O)Nc2ccc(F)cc2)cc1 | 7.17%
COc1ccc(/C=N/NC(=O)Nc2ccc3nsnc3c2)c(OC)c1 | 3.63%
CCOC(=O)c1nn(-c2ccccc2F)c2nc(Nc3ccccc3)cc(=O)n12 | 17.8%
